HIV Rev-RRE inh = inhibitors of HIV-1 Rev-RRE RNA interaction. P05866. Rev peptide-RRE RNA binding, FRET. inhibition, % at 8 µM. 97,000 compounds, 0.79% hits. AID 704;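 active means inhibition above the screen-wide mean plus 3 SD, cut at about 35% in these data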
Target sequence (P05866 whole entry, looked up): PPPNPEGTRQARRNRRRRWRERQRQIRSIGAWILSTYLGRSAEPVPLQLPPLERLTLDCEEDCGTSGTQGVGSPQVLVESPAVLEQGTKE
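Assay system: Rev peptide and RRE RNA, both fluorescently labelled; times: 5 min preincubation and 15 min binding, 25 °C; detection: FRET, ex 480 nm, em 540 and 671 nm; read-out basis: % inhibition from 671/540 nm acceptor-to-donor ratio, scaled between controls; benchmarks: DMSO low control, neomycin B high control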
CYP2C9 activ = activators of human CYP2C9 | P11712 | recombinant CYP2C9, luciferin-H conversion, luminescence; stronger effect = higher value; factor 1 = untreated enzyme, 0 = blocked | activation factor at 5 µM | 96,000 compounds, 1.4% hits;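 active means activation factor of 2 or more for CYP2C9 at a 5 µM dose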
CYP2C9 inh = blocks human cytochrome P450 2C9; P11712; inhibition, % at 5 µM; 96,000 compounds, 20% hits; CYP2C9 Supersomes, luciferin-H conversion, luminescence; AID 777;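 active means blocking of liver enzyme CYP2C9 beyond about 50% at 5 µM, limit read from the data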
CYP2C19 inhib = blocks human cytochrome P450 2C19 | CYP2C19 Supersomes, luciferin-H EGE luminescence, 30 min | 96,000 compounds, 21% hits | P33261 | inhibition, % at 5 µM | AID 778;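 active means CYP2C19 inhibition above a set limit at 5 µM in the primary screen, cut at about 50% in these data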
Target sequence (P33261 whole entry, looked up): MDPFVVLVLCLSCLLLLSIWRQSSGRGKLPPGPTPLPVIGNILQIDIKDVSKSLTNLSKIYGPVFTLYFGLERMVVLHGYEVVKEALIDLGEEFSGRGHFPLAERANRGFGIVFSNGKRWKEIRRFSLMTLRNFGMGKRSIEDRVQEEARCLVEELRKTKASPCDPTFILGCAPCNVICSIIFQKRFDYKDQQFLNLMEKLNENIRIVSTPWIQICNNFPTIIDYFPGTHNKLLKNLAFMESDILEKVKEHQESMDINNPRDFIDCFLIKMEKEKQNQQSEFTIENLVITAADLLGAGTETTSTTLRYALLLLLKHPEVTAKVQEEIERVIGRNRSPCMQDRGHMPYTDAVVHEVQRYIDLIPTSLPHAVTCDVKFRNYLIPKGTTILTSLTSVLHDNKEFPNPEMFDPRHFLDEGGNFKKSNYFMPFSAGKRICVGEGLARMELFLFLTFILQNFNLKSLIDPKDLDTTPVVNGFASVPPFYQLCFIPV
Cav3 T inh = inhibitors of human Cav3.2 T-type calcium channel; 100,000 compounds, 4% hits; AID 449739; O95180; B-score at 10 µM; Cav3.2-expressing cells, Fluo-4 calcium fluorescence FDSS; stronger effect = lower value;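 active means single-dose well whose peak fluorescence ratio is a statistical outlier from its plate by either plate-standardised score or position-corrected B-score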
CYP2C19 activ = activators of human cytochrome P450 2C19 | recombinant CYP2C19, luciferin-H EGE luminescence; stronger effect = higher value; 0 = fully inhibited enzyme, 1 = untreated enzyme | activation factor at 5 µM | 96,000 tested, under 10 active | AID 1025;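 active means activation factor of at least 2 at 5 µM in the primary screen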
Hits are given with their value. The list is not random: actives were taken first. Their share in the collection is about 27%.

For CCOC(=O)C1=C(C)SC2=NS(=O)(=O)CCN21 the results were HIV Rev-RRE inh inactive, CYP2C9 activ inactive, CYP2C9 inh inactive, CYP2C19 inhib inactive, Cav3 T inh inactive and CYP2C19 activ inactive.
Screening Cc1nc(C)c(-c2csc(NCc3ccccc3)n2)s1 returned HIV Rev-RRE inh inactive, CYP2C9 activ inactive, CYP2C9 inh inactive, CYP2C19 inhib 83, Cav3 T inh inactive and CYP2C19 activ inactive.
CCOc1cc(/C=C2/NC(=S)NC2=O)ccc1OCc1ccc([N+](=O)[O-])cc1 was read as HIV Rev-RRE inh inactive, CYP2C9 activ inactive, CYP2C9 inh inactive, CYP2C19 inhib inactive, Cav3 T inh inactive and CYP2C19 activ inactive.
For COC(=O)COc1ccc(S(=O)(=O)Nc2ccc(C(N)=O)cc2)cc1Cl the results were HIV Rev-RRE inh inactive, CYP2C9 activ inactive, CYP2C9 inh inactive, CYP2C19 inhib inactive, Cav3 T inh inactive and CYP2C19 activ inactive.
For CC(=O)NC(C)c1ccc(Cl)c(Cl)c1 (configuration not stated) the results were HIV Rev-RRE inh inactive, CYP2C9 activ inactive, CYP2C9 inh inactive, CYP2C19 inhib 75.4, Cav3 T inh inactive and CYP2C19 activ inactive.
For COC(=O)[C@@H]1C[C@@]2(O)[C@@H](O)[C@@H](O)[C@@H](O)C[C@H]2N1CC1CCCCC1 the results were Cav3 T inh inactive.
Screening CC(=O)N1CCN(C2=Nc3cccc4cccc2c34)CC1 returned CYP2C9 activ inactive, CYP2C9 inh inactive, CYP2C19 inhib inactive, Cav3 T inh inactive and CYP2C19 activ inactive.
Cc1sc2nc(SCC(=O)NCc3cccs3)[nH]c(=O)c2c1C was read as HIV Rev-RRE inh inactive, CYP2C9 activ inactive, CYP2C9 inh 67, CYP2C19 inhib inactive, Cav3 T inh inactive and CYP2C19 activ inactive.
`Cc1ccc2cc(CCNC(=O)C3CCCC3)c(=O)[nH]c2c1` gave CYP2C9 activ inactive, CYP2C9 inh inactive, CYP2C19 inhib inactive, Cav3 T inh inactive and CYP2C19 activ inactive.
`CCn1c(SCCOc2ccc(Cl)cc2)nnc1-c1cccs1` gave HIV Rev-RRE inh inactive, CYP2C9 activ inactive, CYP2C9 inh 90, CYP2C19 inhib 96, Cav3 T inh -5.2 and CYP2C19 activ inactive.
For CS(=O)(=O)c1ccc(Cl)c(NC(=O)C2CC(=O)N(Cc3ccccc3)C2)c1 (configuration not stated) the results were HIV Rev-RRE inh inactive, CYP2C9 activ inactive, CYP2C9 inh 68, CYP2C19 inhib inactive, Cav3 T inh inactive and CYP2C19 activ inactive.
For O=C(Nc1ccc(Cl)cc1)NC1CCCCC1Cc1ccco1 (configuration not stated) the results were HIV Rev-RRE inh inactive, CYP2C9 activ inactive, CYP2C9 inh 59, CYP2C19 inhib inactive, Cav3 T inh inactive and CYP2C19 activ inactive.
Screening COC(=O)c1c(C)oc2c1cc(NS(=O)(=O)c1cccs1)c1ccccc12 returned HIV Rev-RRE inh inactive, CYP2C9 activ inactive, CYP2C9 inh 95, CYP2C19 inhib 92, Cav3 T inh inactive and CYP2C19 activ inactive.
Cc1cc(C)c(S(=O)(=O)N2CCC(C(N)=O)CC2)cc1C was read as HIV Rev-RRE inh inactive, CYP2C9 activ 2.3, CYP2C9 inh inactive, CYP2C19 inhib inactive, Cav3 T inh inactive and CYP2C19 activ inactive.
Screening Cc1cc(-c2cccc([N+](=O)[O-])c2)nc2ccc3ccccc3c12 returned HIV Rev-RRE inh inactive, CYP2C9 activ inactive, CYP2C9 inh inactive, CYP2C19 inhib inactive, Cav3 T inh inactive and CYP2C19 activ inactive.
`O=C(O)CC(C(=O)O)N1C(=O)/C(=C/c2ccc(-c3nc4ccccc4s3)o2)SC1=S` (configuration not stated) gave HIV Rev-RRE inh 51.8, CYP2C9 activ inactive, CYP2C9 inh inactive, CYP2C19 inhib inactive and CYP2C19 activ inactive.
COc1ccc2c(c1OC)C(=O)OC2CC(=O)c1ccc(O)cc1 (configuration not stated) was read as CYP2C9 activ inactive, CYP2C9 inh inactive, CYP2C19 inhib 72 and CYP2C19 activ inactive.
`Cn1cccc1Cc1nnc(SCC(=O)Nc2ccc(F)cc2)n1CCc1ccccc1` gave CYP2C9 activ inactive, CYP2C9 inh inactive, CYP2C19 inhib inactive, Cav3 T inh -7.36 and CYP2C19 activ inactive.
For CCSc1nnc(N2C(=O)CC(c3ccsc3)C3=C2CC(C)(C)CC3=O)s1 (configuration not stated) the results were HIV Rev-RRE inh inactive, CYP2C9 activ inactive, CYP2C9 inh inactive, CYP2C19 inhib inactive, Cav3 T inh inactive and CYP2C19 activ inactive.
`O=C(O)COCc1nc2ccccc2[nH]1` gave HIV Rev-RRE inh inactive, CYP2C9 activ inactive, CYP2C9 inh inactive, CYP2C19 inhib inactive, Cav3 T inh inactive and CYP2C19 activ inactive.
For COc1cc(C)c(C(C)C)cc1S(=O)(=O)n1cnc(C)c1 the results were CYP2C9 activ inactive, CYP2C9 inh inactive, CYP2C19 inhib inactive, Cav3 T inh -4.79 and CYP2C19 activ inactive.
`CCn1cc(C(=O)NCc2cccnc2)c(=O)c2cc(F)c(N3CCN(C(=O)c4ccco4)CC3)cc21` gave HIV Rev-RRE inh inactive, CYP2C9 activ inactive, CYP2C9 inh 68, CYP2C19 inhib inactive, Cav3 T inh inactive and CYP2C19 activ inactive.
CNc1nc(-c2ccccc2)nnc1C(F)(F)F was read as HIV Rev-RRE inh inactive, CYP2C9 activ 4.1, CYP2C9 inh inactive, CYP2C19 inhib inactive, Cav3 T inh inactive and CYP2C19 activ inactive.
COc1cc2c(cc1NC(=O)C(C)OC(=O)C1CC(=O)N(Cc3ccco3)C1)oc1ccccc12 (configuration not stated) was read as HIV Rev-RRE inh inactive, CYP2C9 activ inactive, CYP2C9 inh inactive, CYP2C19 inhib inactive, Cav3 T inh inactive and CYP2C19 activ inactive.
Screening CCCCn1c(=O)nc2n(-c3ccccc3)c3ccccc3cc-2c1=O returned HIV Rev-RRE inh inactive, CYP2C9 activ inactive, CYP2C9 inh inactive, CYP2C19 inhib inactive, Cav3 T inh inactive and CYP2C19 activ inactive.
Screening Cc1c(C#N)c2ccccc2n1CC(=O)NCc1cccnc1 returned HIV Rev-RRE inh inactive, CYP2C9 activ inactive, CYP2C9 inh 54, CYP2C19 inhib 71, Cav3 T inh inactive and CYP2C19 activ inactive.
`CCOC(=O)c1c(-c2ccccc2)nnn1-c1nc(OCC)nc(N2CCCCC2)n1` gave CYP2C9 activ inactive, CYP2C9 inh 59.9, CYP2C19 inhib 88.2, Cav3 T inh -7.63 and CYP2C19 activ inactive.
Screening CN1C(C(=O)NCc2cccc(C(F)(F)F)c2)CC2Cn3c(nc4cc(Cl)c(Cl)cc43)C21 (configuration not stated) returned Cav3 T inh inactive.
For O=c1cnn(-c2ccccc2)c(-c2ccccc2)c1 the results were HIV Rev-RRE inh inactive, CYP2C9 activ inactive, CYP2C9 inh inactive, CYP2C19 inhib inactive, Cav3 T inh inactive and CYP2C19 activ inactive.
CCCOc1ccc([N+](=O)[O-])cc1C1NC(=S)NC(c2ccccc2)=C1C(=O)OCC (configuration not stated) was read as HIV Rev-RRE inh inactive, CYP2C9 activ inactive, CYP2C9 inh 67, CYP2C19 inhib inactive, Cav3 T inh inactive and CYP2C19 activ inactive.
For COc1cccc(NS(=O)(=O)c2cc(C)ccc2OC)c1 the results were HIV Rev-RRE inh inactive, CYP2C9 activ inactive, CYP2C9 inh 52.3, CYP2C19 inhib 69.2, Cav3 T inh inactive and CYP2C19 activ inactive.
`COC(=O)c1ccc(OCC(O)CN(CCO)CCO)cc1` (configuration not stated) gave HIV Rev-RRE inh inactive, CYP2C9 activ inactive, CYP2C9 inh inactive, CYP2C19 inhib inactive, Cav3 T inh inactive and CYP2C19 activ inactive.
